# Test results as given in PMC5651187 (Cellular signalling, 2017).
# Where a chain is given by its changes, count along the chain named.
# Tests used:
# Vav3 C1 2X (T24L/Y26K) = target: T1, Vav3 C1 2X (T24L/Y26K) (Homo sapiens, UniProt Q9UKW4, T537L/Y539K); test: [3H]PDBu binding, polyethylene glycol precipitation assay
# T1 sequence (Q9UKW4 513-562 T537L/Y539K): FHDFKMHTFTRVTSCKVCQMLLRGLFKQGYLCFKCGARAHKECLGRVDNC
# Procedure, shortened: (§1)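 GST-fused C1 domain, cloned into pGEX-5x-1 and expressed in BL21 cells. Cultures grown in LB at 37°C to OD 0.5, induced with 0.5 mM IPTG, then grown 4 h at 37°C. Cells lysed with bacterial extraction reagent; protein purified and eluted on a GST spin column. Kd for [3H]PDBu determined by polyethylene glycol precipitation. Values are mean ± SEM of three experiments.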
# [1] = system: C1 domain of PKCδ with the corresponding residues in the Vav1 C1 domain; details: five amino acids replaced; ref [17]; cited from earlier work
# [2] = target: T2, Vav3 C1 5X (T9M/R10S/V11P/T24L/Y26K) (Homo sapiens, UniProt Q9UKW4, R523S/T522M/T537L/V524P/Y539K); test: [3H]PDBu binding, polyethylene glycol precipitation assay
# T2 sequence (Q9UKW4 513-562 T522M/R523S/V524P/T537L/Y539K): T1 sequence (Q9UKW4 513-562 T537L/Y539K) with T10M, R11S, V12P
# Procedure, shortened: as §1
# [3] = target: T3, Vav3 C1 3X (T9M/R10S/V11P) (Homo sapiens, UniProt Q9UKW4, R523S/T522M/V524P); test: [3H]PDBu binding, polyethylene glycol precipitation assay
# T3 sequence (Q9UKW4 513-562 T522M/R523S/V524P): T1 sequence (Q9UKW4 513-562 T537L/Y539K) with T10M, R11S, V12P, L25T, K27Y
# Procedure, shortened: as §1, with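 “two replicates.” for “three experiments.”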
# [4] = target: Vav1 C1 5X (E9M/E10S/T11P/T24L/Y26K); details: ref [17], cited from earlier work
# Vav1 C1 2X (T24L/Y26K) = details: GST-tagged C1 domain; NA, no activity; ref [17]; cited from earlier work
# [5] = target: Vav1 C1 3X (E9M/E10S/T11P); details: ref [17], cited from earlier work
# Vav1 C1 WT = details: GST-tagged C1 domain; NA, no activity; ref [17]; cited from earlier work
# [6] = target: T4, Vav2 C1 5X (D9M/K10S/T11P/T24L/Y26K) (Homo sapiens, UniProt P52735, D532M/K533S/T534P/T547L/Y549K); test: [3H]PDBu binding, polyethylene glycol precipitation assay
# T4 sequence (P52735 523-572 D532M/K533S/T534P/T547L/Y549K): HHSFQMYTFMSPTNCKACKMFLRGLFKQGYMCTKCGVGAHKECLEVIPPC
# Procedure, shortened: as §1
# [7] = target: T5, full length Vav3 wild-type in LNCaP cells (Homo sapiens, UniProt Q9UKW4); test: Membrane translocation of GFP-tagged protein, confocal microscopy; assay type: cell-based; details: 10 μM PMA
# T5 sequence (Q9UKW4 1-847): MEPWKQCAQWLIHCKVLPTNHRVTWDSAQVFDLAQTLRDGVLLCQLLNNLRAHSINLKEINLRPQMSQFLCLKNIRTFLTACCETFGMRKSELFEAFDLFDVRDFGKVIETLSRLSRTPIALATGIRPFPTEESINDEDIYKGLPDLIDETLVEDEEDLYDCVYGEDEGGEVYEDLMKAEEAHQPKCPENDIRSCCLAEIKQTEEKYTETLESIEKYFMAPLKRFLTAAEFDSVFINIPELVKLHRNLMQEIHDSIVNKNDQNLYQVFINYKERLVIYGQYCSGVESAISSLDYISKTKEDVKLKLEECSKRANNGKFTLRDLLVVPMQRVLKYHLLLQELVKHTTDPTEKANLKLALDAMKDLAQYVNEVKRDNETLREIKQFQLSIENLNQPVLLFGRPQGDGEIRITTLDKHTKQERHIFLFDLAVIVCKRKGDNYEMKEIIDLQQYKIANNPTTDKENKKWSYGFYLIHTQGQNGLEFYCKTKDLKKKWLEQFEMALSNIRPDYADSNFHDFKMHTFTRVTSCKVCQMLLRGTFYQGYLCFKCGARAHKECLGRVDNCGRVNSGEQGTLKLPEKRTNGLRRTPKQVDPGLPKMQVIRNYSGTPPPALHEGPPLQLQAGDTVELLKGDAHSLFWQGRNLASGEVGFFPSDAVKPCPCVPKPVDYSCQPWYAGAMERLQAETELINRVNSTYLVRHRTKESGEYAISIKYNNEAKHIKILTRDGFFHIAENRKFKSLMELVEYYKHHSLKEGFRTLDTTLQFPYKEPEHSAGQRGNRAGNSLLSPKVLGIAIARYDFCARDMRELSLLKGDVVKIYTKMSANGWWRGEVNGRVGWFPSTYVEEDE
# Procedure, shortened: (§2)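 LNCaP cells (passage 3–20) grown in RPMI 1640 with 10% FBS and 2 mM L-glutamine at 37°C, transfected with GFP constructs at 75% confluency; PMA added 24 h later. Confocal imaging with 488 nm excitation and 535–553 nm emission. Membrane/cytoplasm mean-intensity ratio from 3 membrane and 3 cytoplasm regions (~5 μm²) at 0, 5, 10, 30, 45 min (120 min where indicated). Mean ± SEM, ≥3 cells in each of ≥3 independent experiments; Student's t-test.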
# Vav3 CaWT in LNCaP cells = target: T6, Vav3 CaWT in LNCaP cells (Homo sapiens, UniProt Q9UKW4); test: as above; assay type: cell-based; details: 10 μM PMA
# T6 sequence (Q9UKW4 177-847 limits assumed): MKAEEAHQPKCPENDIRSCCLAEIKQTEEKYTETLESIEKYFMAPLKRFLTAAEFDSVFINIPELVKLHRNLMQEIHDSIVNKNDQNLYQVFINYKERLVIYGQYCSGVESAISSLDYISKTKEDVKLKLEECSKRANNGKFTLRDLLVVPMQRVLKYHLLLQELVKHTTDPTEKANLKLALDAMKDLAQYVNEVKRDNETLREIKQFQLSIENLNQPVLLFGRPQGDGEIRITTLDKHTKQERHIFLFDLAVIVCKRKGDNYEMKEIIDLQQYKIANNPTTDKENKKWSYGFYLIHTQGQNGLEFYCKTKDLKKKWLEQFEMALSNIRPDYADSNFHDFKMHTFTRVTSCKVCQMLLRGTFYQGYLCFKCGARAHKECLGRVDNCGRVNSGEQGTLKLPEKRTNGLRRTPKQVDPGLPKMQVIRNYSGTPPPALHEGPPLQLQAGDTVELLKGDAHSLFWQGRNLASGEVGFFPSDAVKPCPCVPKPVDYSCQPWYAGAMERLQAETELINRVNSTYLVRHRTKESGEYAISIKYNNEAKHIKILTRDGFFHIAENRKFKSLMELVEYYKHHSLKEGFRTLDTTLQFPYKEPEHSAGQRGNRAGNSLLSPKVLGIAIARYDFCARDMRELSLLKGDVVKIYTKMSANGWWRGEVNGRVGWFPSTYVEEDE
# Procedure, shortened: as §2
# Vav3 5X in LNCaP cells = target: T7, Vav3 5X in LNCaP cells (Homo sapiens, UniProt Q9UKW4, R523S/T522M/T537L/V524P/Y539K); test: as above; assay type: cell-based; details: 10 μM PMA
# T7 sequence (Q9UKW4 1-847 T522M/R523S/V524P/T537L/Y539K): T5 sequence (Q9UKW4 1-847) with T522M, R523S, V524P, T537L, Y539K
# Procedure, shortened: as §2
# [8] = GST-tagged C1 domain, mean ± SEM of triplicate experiments
Compound,Relative to PKCδ C1b (Vav3 C1 2X (T24L/Y26K)) [×],Kd (Vav3 C1 2X (T24L/Y26K); [8]) [nM],PDBu binding affinity [1],Relative to PKCδ C1b [2] [×],"Kd [2, 8] [nM]",Relative to PKCδ C1b [3] [×],"Kd ([3]; GST-tagged C1 domain, mean ± SEM, only 2 replicates) [nM]",Kd ([4]; GST-tagged C1 domain) [nM],Relative to PKCδ C1b [4] [×],Kd (Vav1 C1 2X (T24L/Y26K)),Kd ([5]; GST-tagged C1 domain) [nM],Relative to PKCδ C1b [5],Kd (Vav1 C1 WT),Relative to PKCδ C1b [6] [×],"Kd [6, 8] [nM]",membrane translocation in response to phorbol ester [7],membrane translocation in response to phorbol ester (Vav3 CaWT in LNCaP cells),membrane translocation in response to phorbol ester (Vav3 5X in LNCaP cells)
"CCCC(=O)O[C@@H]1[C@@H](C)[C@@]2(O)[C@@H](C=C(CO)C[C@]3(O)C(=O)C(C)=C[C@@H]23)[C@@H]2C(C)(C)[C@]12OC(=O)CCC [PDBu, Phorbol 12,13-dibutyrate]",938,188 ± 35,abolished detectable PDBu binding affinity,23.5,4.7 ± 0.8,4380,840 ± 120,1.05 ± 0.14,5.4,did not restore phorbol ester binding,7330 ± 490,"38,000 ×",no detectable binding,3370,650.7 ± 2.6,–,–,–
"CCCCCCCCCCCCCC(=O)O[C@@H]1[C@@H](C)[C@@]2(O)[C@@H](C=C(CO)C[C@]3(O)C(=O)C(C)=C[C@@H]23)[C@@H]2C(C)(C)[C@]12OC(C)=O [PMA, phorbol 12-myristate 13-acetate]",–,–,–,–,–,–,–,–,–,–,–,–,–,–,–,neither the wild-type Vav3 nor the Vav3 CaWT translocated,neither the wild-type Vav3 nor the Vav3 CaWT translocated,became visible after 10 min but became more evident after 2 h
